Consider 22 compounds from ChEMBL document CHEMBL1132207, “Homology modeling of gelatinase catalytic domains and docking simulations of novel sulfonamide inhibitors” (J Med Chem, 1999).

pIC50: −log10 of the molar value. A value given as a limit tells only on which side of the number the result lay.

The target in test [1] is 72 kDa type IV collagenase (Homo sapiens, UniProt P08253).
Test [2] addresses Matrix metalloproteinase-9 (Homo sapiens, UniProt P14780). The test can be described thus: Inhibitory activity against Matrix metalloprotease-9 (concentration required for 50% inhibition of enzyme activity). Summed up:
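Substrate added from a 1 mM DMSO stock, reaction 60 min, stopped with 3% acetic acid. Fluorescence read at ex 320/em 405 nm. Mean of two assays; IC50 taken as 50% inhibition.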

Sequence of Matrix metalloproteinase-9 (P14780 whole entry): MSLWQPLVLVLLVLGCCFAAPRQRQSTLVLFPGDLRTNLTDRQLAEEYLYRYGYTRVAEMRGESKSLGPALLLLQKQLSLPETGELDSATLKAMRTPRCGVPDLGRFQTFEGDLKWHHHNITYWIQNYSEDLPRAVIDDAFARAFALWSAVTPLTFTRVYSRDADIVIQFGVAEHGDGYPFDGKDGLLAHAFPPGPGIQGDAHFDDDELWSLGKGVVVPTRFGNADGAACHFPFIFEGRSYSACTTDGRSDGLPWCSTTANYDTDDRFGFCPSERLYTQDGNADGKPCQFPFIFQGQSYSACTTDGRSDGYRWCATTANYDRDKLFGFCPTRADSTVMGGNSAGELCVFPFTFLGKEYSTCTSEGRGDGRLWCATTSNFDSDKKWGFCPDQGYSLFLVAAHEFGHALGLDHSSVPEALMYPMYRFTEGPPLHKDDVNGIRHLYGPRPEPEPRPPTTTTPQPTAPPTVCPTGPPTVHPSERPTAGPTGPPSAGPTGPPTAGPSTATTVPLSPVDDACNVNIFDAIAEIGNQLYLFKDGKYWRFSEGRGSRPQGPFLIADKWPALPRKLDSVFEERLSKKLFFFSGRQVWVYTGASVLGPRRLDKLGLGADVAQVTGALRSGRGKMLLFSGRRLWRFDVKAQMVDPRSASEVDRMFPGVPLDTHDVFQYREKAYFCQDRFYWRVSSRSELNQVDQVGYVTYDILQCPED
Sequence of 72 kDa type IV collagenase (P08253 whole entry): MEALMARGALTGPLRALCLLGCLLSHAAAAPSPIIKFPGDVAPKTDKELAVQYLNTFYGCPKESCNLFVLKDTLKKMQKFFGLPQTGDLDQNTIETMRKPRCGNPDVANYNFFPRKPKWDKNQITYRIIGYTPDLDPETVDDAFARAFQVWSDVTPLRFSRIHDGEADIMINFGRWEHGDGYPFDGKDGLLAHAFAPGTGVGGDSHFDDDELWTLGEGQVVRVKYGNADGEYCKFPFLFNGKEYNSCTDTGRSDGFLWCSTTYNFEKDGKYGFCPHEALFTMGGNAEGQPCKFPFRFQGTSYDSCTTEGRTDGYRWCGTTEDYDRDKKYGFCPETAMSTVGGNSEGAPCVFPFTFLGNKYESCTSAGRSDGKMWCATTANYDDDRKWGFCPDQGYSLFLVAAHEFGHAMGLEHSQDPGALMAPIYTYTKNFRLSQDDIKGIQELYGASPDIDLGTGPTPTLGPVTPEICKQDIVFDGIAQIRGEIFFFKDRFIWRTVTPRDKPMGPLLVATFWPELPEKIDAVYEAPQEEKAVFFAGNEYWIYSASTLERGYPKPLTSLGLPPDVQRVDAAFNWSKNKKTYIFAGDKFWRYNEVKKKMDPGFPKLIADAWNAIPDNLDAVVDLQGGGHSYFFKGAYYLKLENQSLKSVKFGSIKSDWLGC

Take `CC(C)[C@@H](NS(=O)(=O)c1ccc(C#Cc2ccc(Oc3ccccc3)cc2)s1)C(=O)O`: the negative-log IC50 (pIC50) (in general, −log10 of the IC50, conventionally taken in molar units) was 7.74 in test [1] and 6.59 in test [2].

On to `COc1ccc(C#Cc2ccc(S(=O)(=O)N[C@H](Cc3c[nH]c4ccccc34)C(=O)O)cc2)cc1`, for which the results for the pIC50 in test [1] and in test [2] were 9.19 and 8.09, respectively. For `Cc1ccc(C#Cc2ccc(S(=O)(=O)N[C@@H](C(=O)O)C(C)C)s2)cc1`, in that order: 8.23 and 7.62.

Take `CC(C)[C@H](C(=O)O)N(C)S(=O)(=O)c1ccc(-c2nnn(-c3ccccc3)n2)cc1`: the negative-log IC50 (pIC50) in test [2] was 6.06.

In the case of `O=C(O)[C@@H](Cc1c[nH]c2ccccc12)NS(=O)(=O)c1cccc2ccccc12`, the negative logarithm of the IC50 (pIC50) in test [1] and in test [2] was less than 4.70 in each case.

Turning to `O=C(O)[C@@H](Cc1c[nH]c2ccccc12)NS(=O)(=O)c1ccc2ccccc2c1`, the negative logarithm of the IC50 (pIC50) in test [1] was 6.30; in test [2] it was less than 4.70.

As to `O=C(O)[C@@H](Cc1ccccc1)NS(=O)(=O)c1ccc(-c2ccccc2)cc1`, the negative logarithm of the IC50 (pIC50) in test [2] is 5.57.

As for `O=C(O)[C@@H](Cc1ccccc1)NS(=O)(=O)c1ccc(C#Cc2ccccc2)cc1`, the negative-log IC50 (pIC50) in test [1] is 7.70; in test [2], 6.47.

In turn, `O=C(N[C@H](Cc1ccccc1)C(=O)O)c1ccc(-c2ccccc2)cc1` gave a negative logarithm of the IC50 (pIC50) in test [2] of less than 4.70. Same read-out and setting: for `O=C(O)[C@@H](Cc1c[nH]c2ccccc12)NS(=O)(=O)c1ccc(C#Cc2ccc(Oc3ccccc3)cc2)s1` the value was 5.64.

Take `COc1ccc(C#Cc2ccc(S(=O)(=O)N[C@H](Cc3c[nH]c4ccccc34)C(=O)O)cc2[N+](=O)[O-])cc1`: the figures for the pIC50 in test [1] and in test [2] were 7.48 and 5.72, respectively. As to `CC(C)[C@@H](NS(=O)(=O)c1ccc(-c2nnn(-c3ccccc3)n2)cc1)C(=O)O`, in test [2], the pIC50 was 7.14.

In the case of `CCCCc1ccc(C#Cc2ccc(S(=O)(=O)N[C@@H](C(=O)O)C(C)C)s2)cc1`, the negative-log IC50 (pIC50) in test [1] is 8.27; in test [2] it was 6.68.

`CCc1ccc(C#Cc2ccc(S(=O)(=O)N[C@H](Cc3c[nH]c4ccccc34)C(=O)O)s2)cc1`: the pIC50 in test [2] is 8.14. On to `O=C(O)[C@@H](Cc1ccccc1)NS(=O)(=O)c1ccc(-c2ccc(-c3ccccc3)cc2)cc1`, for which the negative-log IC50 (pIC50) in test [1] was 8.36; in test [2], 7.92. As to `Cc1ccc(C#Cc2ccc(S(=O)(=O)N[C@H](Cc3c[nH]c4ccccc34)C(=O)O)s2)cc1` [S-3304], the pIC50 in test [2] is 8.02.

With `Cc1ccccc1C#Cc1ccc(S(=O)(=O)N[C@H](Cc2c[nH]c3ccccc23)C(=O)O)s1`, the pIC50 in test [1] was 7.09; in test [2], 5.77. For the compound `O=C(O)[C@@H](Cc1ccccc1)NS(=O)(=O)c1ccc(Br)cc1`, the figures for the pIC50 in test [1] and in test [2] were 5.15 and less than 4.70, respectively. In test [2], `CCCCc1ccc(C#Cc2ccc(S(=O)(=O)N[C@H](Cc3c[nH]c4ccccc34)C(=O)O)s2)cc1` had a pIC50 of 5.57. For `CCc1ccc(C#Cc2ccc(S(=O)(=O)N[C@@H](C(=O)O)C(C)C)s2)cc1`, the results for the pIC50 in test [1] and in test [2] were 8.32 and 8.36, respectively. For `CCCCOc1ccc(C#Cc2ccc(S(=O)(=O)N[C@@H](C(=O)O)C(C)C)s2)cc1`, in that order: 8.33 and 6.68. As to `CCCCOc1ccc(C#Cc2ccc(S(=O)(=O)N[C@H](Cc3c[nH]c4ccccc34)C(=O)O)s2)cc1`, in test [2], the pIC50 was 5.70.
